Results gathered from unrelated publications.
Compare with care: the assays were run in different laboratories.
Target: Adenosine receptor A1 (ADORA1, Homo sapiens, UniProt P30542)
Residues used in one study (P30542 1-326): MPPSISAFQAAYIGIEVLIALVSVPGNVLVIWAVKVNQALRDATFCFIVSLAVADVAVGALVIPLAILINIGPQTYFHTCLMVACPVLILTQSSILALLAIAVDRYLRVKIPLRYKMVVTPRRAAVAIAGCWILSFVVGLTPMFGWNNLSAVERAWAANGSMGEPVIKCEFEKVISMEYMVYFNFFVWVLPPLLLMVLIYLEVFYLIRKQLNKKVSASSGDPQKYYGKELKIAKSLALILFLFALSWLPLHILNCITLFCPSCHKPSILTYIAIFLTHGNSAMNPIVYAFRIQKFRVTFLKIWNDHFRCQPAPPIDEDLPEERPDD

OC[C@@]12C[C@@H]1[C@@H](n1cnc3c(NC(C4CCCC4)C4CCCC4)nc(Cl)nc31)[C@H](O)[C@@H]2O
Ki (ligand displacement; radioligand): 0.436 µM

CCCC[C@H](NC(=O)[C@H](C)c1c(C)[nH]c2ccc(O)cc12)c1ncc(-c2cc3ccccc3nc2OC)[nH]1
IC50 (cell-free assay): 2.73 µM

C#CCNc1nc(Cl)nc2c1ncn2[C@H]1[C@H](O)[C@H](O)[C@]2(C(=O)NC)C[C@H]12
Ki (ligand displacement; radioligand; cell membranes): 0.4 µM

CCCCCCN1CCCn2c1nc1c2c(=O)n(C)c(=O)n1C
Ki (ligand displacement; radioligand; cell membranes): 3.8 µM

CCNC(=O)C1OC(n2cnc3c(N)nc(NN=CC4CCC=CO4)nc32)C(O)C1O (stereo not shown)
Ki (ligand displacement; radioligand; cell membranes): 0.0764 µM

CNC(=O)[C@@]12C[C@@H]1[C@@H](n1cnc3c(NCc4cccc(C#CCCCCCc5cn(-c6ccc(F)c(N)c6)nn5)c4)nc(Cl)nc31)[C@H](O)[C@@H]2O
Ki (ligand displacement; radioligand; cell membranes): 3.78 µM

O[C@@H]1[C@H](O)CO[C@H]1n1cnc2c(NCc3cccc(I)c3)ncnc21
Ki (ligand displacement; radioligand; cell membranes): 2.08 µM

CCCCN1CCCn2c1nc1c2c(=O)n(CCC)c(=O)n1CCC
Ki (ligand displacement; radioligand; cell membranes): 0.6 µM

COCCN(CCOC)C(=O)[C@@]12C[C@@H]1[C@@H](n1cnc3c(N)nc(Cl)nc31)[C@H](O)[C@@H]2O
Ki (ligand displacement; radioligand): 0.998 µM

CNC(=O)[C@@]12C[C@@H]1[C@@H](n1cnc3c(NCc4cn(-c5ccc(F)c(N)c5)nn4)nc(Cl)nc31)[C@H](O)[C@@H]2O
Ki (ligand displacement; radioligand; cell membranes): 1.67 µM
